Data set [1] deals with T1, Monocarboxylate transporter 1 (Rattus norvegicus, UniProt P53987).
T1 sequence (P53987 whole entry): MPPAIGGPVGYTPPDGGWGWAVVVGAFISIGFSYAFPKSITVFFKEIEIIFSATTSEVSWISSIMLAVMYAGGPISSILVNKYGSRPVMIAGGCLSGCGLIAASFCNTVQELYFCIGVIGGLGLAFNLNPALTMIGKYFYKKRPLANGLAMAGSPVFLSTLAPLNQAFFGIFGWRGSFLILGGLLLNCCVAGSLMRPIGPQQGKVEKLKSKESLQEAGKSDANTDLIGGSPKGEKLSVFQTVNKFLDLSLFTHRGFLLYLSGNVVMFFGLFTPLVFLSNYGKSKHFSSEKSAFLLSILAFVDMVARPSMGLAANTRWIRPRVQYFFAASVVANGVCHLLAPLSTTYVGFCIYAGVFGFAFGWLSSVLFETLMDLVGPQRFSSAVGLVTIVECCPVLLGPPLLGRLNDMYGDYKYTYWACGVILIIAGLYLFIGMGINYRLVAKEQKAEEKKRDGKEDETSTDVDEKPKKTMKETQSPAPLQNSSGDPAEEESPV
In words: Inhibition of MCT1-mediated lactate transport in rat RBE4 cells incubated for 15 mins by [14C]-lactate uptake assay. The format is cell-based. In a few lines: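 MCT1 inhibition measured as [14C]-lactate uptake in rat brain endothelial RBE4 cells, which highly express MCT1 (Western blot). IC50 is the test-compound concentration causing 50% transport inhibition.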

For data set [2], the system named is Mus musculus. Kind of data set: Drug elimination in CD1(ICR) mouse at 100 mg/kg, ip by LC-MS/MS method. The format is ADME, organism-based. The settings on record: in vivo. The essentials:
(§1)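 Preliminary pharmacokinetics in ICR mice. Sixty mice were split into two groups and given 100 mg/kg, one group intraperitoneally and the other intragastrically.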

Data set [3] concerns Mus musculus. In words: Toxicity in CD1(ICR) mouse assessed as survival at 6.67 mg/kg, ip bid for 3 weeks. The settings on record: in vivo, 504 h.
Data set [4] concerns Mus musculus. Kind of data set: Toxicity in CD1(ICR) mouse assessed as induction of weight gain at 50 mg/kg, ip qd for 3 weeks. The format is organism-based. The settings on record: in vivo, 504 h. In a few lines:
(§2)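 In a follow-up systemic toxicity study, healthy ICR mice were dosed at 50 mg/kg either by oral gavage twice daily or ip once daily. Mortality and body weight gain were compared with a control group.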

Data set [5] has as its system Mus musculus. Kind of data set: Drug elimination in CD1(ICR) mouse at 100 mg/kg, ig by LC-MS/MS method. The format is ADME, organism-based. The settings on record: in vivo, po. In a few lines: as §1
Data set [6] has as its system Mus musculus. In words: Toxicity in CD1(ICR) mouse assessed as induction of weight gain at 50 mg/kg, po bid for 3 weeks. The format is organism-based. The settings on record: in vivo, 504 h. In a few lines: as §2
Data set [7] in a line: Tmax in CD1(ICR) mouse at 100 mg/kg, ip by LC-MS/MS method. The format is ADME, organism-based. The settings on record: in vivo. In a few lines:
as §1

The subject of data set [8] is Mus musculus. Kind of data set: Toxicity in CD1(ICR) mouse assessed as survival at 6.67 mg/kg, ip bid for 3 weeks. The format is organism-based. The settings on record: in vivo, 504 h. The essentials: (§3)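 Healthy ICR mice were given 6.67 mg/kg ip, twice daily, in 0.1% DMSO in saline for three weeks. Survival and body weight gain were recorded and compared with a control group.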

Data set [9] relates to Mus musculus. Kind of data set: Toxicity in CD1(ICR) mouse assessed as induction of weight gain at 6.67 mg/kg, ip bid for 3 weeks. The settings on record: in vivo, 504 h.
Data set [10] has as its system Mus musculus. In words: Toxicity in CD1(ICR) mouse assessed as induction of weight gain at 6.67 mg/kg, ip bid for 3 weeks. The settings on record: in vivo, 504 h. The format is organism-based. In a few lines:
as §3

Data set [11] relates to Mus musculus. Kind of data set: Toxicity in CD1(ICR) mouse assessed as survival at 50 mg/kg, ip qd for 3 weeks. The settings on record: in vivo, 504 h. The format is organism-based. The essentials: as §2
A short description of data set [12]: Tmax in CD1(ICR) mouse at 100 mg/kg, ig by LC-MS/MS method. The format is ADME, organism-based. The settings on record: in vivo, po. In a few lines:
as §1

Data set [13] in a line: Solubility in water. The format is physicochemical.
Data set [14] relates to Mus musculus. In words: Toxicity in CD1(ICR) mouse assessed as survival at 50 mg/kg, po bid for 3 weeks. The settings on record: in vivo, 504 h. The format is organism-based. The essentials: as §2

Regarding `N#C/C(=C\c1ccc([N+](=O)[O-])cc1)C(=O)O`, the IC50 in data set [1] was determined as 0.5 µM. On the same count and under the same terms, the value for `CCc1ccc(/C=C(\C#N)C(=O)O)cc1` was 0.5 µM; that for `N#C/C(=C\c1ccc(Cl)cc1)C(=O)O` was 0.5 µM. In data set [1], `N#C/C(=C\c1ccc(Br)cc1)C(=O)O` returned a half-maximal inhibitory concentration (IC50) of 0.5 µM. Same read-out and setting: under `N#C/C(=C\c1ccc(C#N)cc1)C(=O)O` stands 0.5 µM; under `N#C/C(=C\c1ccc2c(c1)OCO2)C(=O)O`, 0.5 µM; under `CCN(CC)c1ccc(/C=C(\C#N)C(=O)O)cc1`, 0.07 µM. With `CCCN(CCC)c1ccc(/C=C(\C#N)C(=O)O)cc1`, in [1], the IC50 worked out at 0.01 µM. Same read-out and setting: the value for `CCCCN(CCCC)c1ccc(/C=C(\C#N)C(=O)O)cc1` was 0.03 µM; that for `CC(C)CN(CC(C)C)c1ccc(/C=C(\C#N)C(=O)O)cc1` was 0.1 µM; that for `CCCCCN(CCCCC)c1ccc(/C=C(\C#N)C(=O)O)cc1` was 0.14 µM.

`CCCCCCN(CCCCCC)c1ccc(/C=C(\C#N)C(=O)O)cc1` registered an IC50 in [1] of 0.88 µM. Consider `C=CCN(CC=C)c1ccc(/C=C(\C#N)C(=O)O)cc1`, for which, in [1], the IC50 is 0.11 µM. `C#CCN(CC#C)c1ccc(/C=C(\C#N)C(=O)O)cc1`: the IC50 in data set [1] came to 0.4 µM. With `N#C/C(=C\c1ccc(N(c2ccccc2)c2ccccc2)cc1)C(=O)O`, half-maximal inhibition in data set [1] (IC50) was put at 0.03 µM. Still for that read-out and setting: the value for `N#C/C(=C\c1ccc(N2CCCC2)cc1)C(=O)O` was 0.07 µM. For `N#C/C(=C\c1ccc(N2CCCCC2)cc1)C(=O)O`, in [1], it took 0.14 µM to reach half-maximal inhibition (IC50). Compared with the last molecule, the IC50 is about 2-fold higher.

`CCCN(CCC)c1ccc(/C=C(\C#N)C(=O)O)c(OC)c1` returned an IC50 in [1] of 0.012 µM.

As for `COc1cc(N(CC(C)C)CC(C)C)ccc1/C=C(\C#N)C(=O)O`, the IC50 in data set [1] came out at 0.011 µM. Take `CCCCCN(CCCCC)c1ccc(/C=C(\C#N)C(=O)O)c(OC)c1`: the IC50 in data set [1] stood at 0.034 µM. With `COc1cc(N(c2ccccc2)c2ccccc2)ccc1/C=C(\C#N)C(=O)[O-].[Na+]`, the Drug excretion entry in the data set on Mus musculus [2] and in the data set on Mus musculus [5] was “<= 24 hr” throughout. For the same molecule, the Activity entry with Mus musculus [3], with Mus musculus [4], with Mus musculus [6], in the data set on Mus musculus [8], in the data set on Mus musculus [9] and in the data set with Mus musculus [10] was “Non-toxic” throughout. The Activity result in the data set with Mus musculus [11] and with Mus musculus [14] was “Non-toxic” throughout. Besides, the midpoint of inhibition in data set [1], the IC50, lay at 0.011 µM. Also, the Tmax in data set [7] was 15 min; in data set [12], 18 min. The molecule also came in with a solubility in data set [13] of 1000 µg/mL. In the case of `C=CCN(CC=C)c1ccc(/C=C(\C#N)C(=O)O)c(OC)c1`, it took 0.029 µM to reach half-maximal inhibition in [1] (IC50). In data set [1], `COc1cc(N2CCCC2)ccc1/C=C(\C#N)C(=O)[O-].[Na+]` showed an IC50 of 0.048 µM. For the same molecule, the solubility in data set [13] was over 7000 µg/mL. Taken in the same sequence, the figures for `COc1cc(N2CCCCC2)ccc1/C=C(\C#N)C(=O)[O-].[Na+]` were 0.025 µM and over 7000 µg/mL.

As to `Cc1ccc(/C=C(\C#N)C(=O)O)cc1`, the IC50 in data set [1] came to 0.5 µM.

In turn, `CN(C)c1ccc(/C=C(\C#N)C(=O)O)cc1` came in with an IC50 in data set [1] of 0.14 µM.

In data set [1], `COc1ccc(/C=C(\C#N)C(=O)O)cc1` came in with an IC50 of 0.5 µM. On the same count and under the same terms, under `N#C/C(=C\c1ccc(F)cc1)C(=O)O` stands 0.5 µM.

The values are drawn from ChEMBL document CHEMBL3580575, “Monocarboxylate transporter 1 inhibitors as potential anticancer agents” (ACS Med Chem Lett, 2015).
